Source: paper PMC3794531 (Biomolecules & Therapeutics, 2012)

Experiments:
[1] = tested on: colon cancer-induced mice; experiment: In vivo survival test in colon cancer-induced mice; details: intravenous, n=4
Method in brief: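 Mice were anesthetized and the cecum exteriorized by laparotomy. CT26 cells (1×10^6 in 50 μl) were injected into the cecal wall, then the gut was returned and the incision closed (surgical orthotopic implantation). Test compounds were given intravenously, and survival was followed over the experimental period.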

[2] = sodium phosphate (pH 7), 120 min; ref Tallman et al., 2005; cited from earlier work
[3] = ref Kawato et al., 1991; cited from earlier work
[4] = tested on: HT29; experiment: MTT cytotoxicity test in HT29 cells; assay type: cell-based; details: Homo sapiens, HT-29, 72 h
Method in brief: (§1)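 Cells were grown in DMEM with 10% FBS, 100 unit/ml penicillin and 0.1 mg/ml streptomycin at 37℃ and 5% CO2, and split near 80% confluency. They were seeded at 1×10^5 cells/well and cultured 24 h to ~80% confluency, then exposed to test compound for 72 h. MTT (0.5 mg/ml in serum-free medium) was added for 2 h, and absorbance was read at 540 nm. Data are mean ± SD.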

[5] = tested on: MCF7 cells; experiment: MTT cytotoxicity test in MCF7 cells; assay type: cell-based; details: Homo sapiens, MCF7, 72 h
Method in brief: as §1

[6] = tested on: CT26; experiment: MTT cytotoxicity test in CT26 cells; assay type: cell-based
Method in brief: as §1

[7] = Proportion of total lactone form in PBS, MCF7 cell lysates and rat plasma; assay type: in vitro ADME; details: 37℃
Method in brief: (§2)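 Test compound (5 μM) was incubated at 37℃ in PBS, rat plasma, or MCF7 lysate. Lysate was prepared by adding PMSF, sonicating 10 sec, and centrifuging at 4℃ and 13,200 rpm for 15 min. Samples taken over time up to 120 min were quenched in ice-cold acetonitrile and centrifuged. Supernatant was diluted in 10 mM K2HPO4 pH 7.4 and run on C18 HPLC (K2HPO4:acetonitrile 62:38, 1 ml/min) with fluorescence detection (ex 380/em 540 nm). Data are mean ± SD.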

[8] = Stability test in PBS, MCF7 cell lysates and rat plasma; assay type: in vitro ADME; details: 5 μM, 37℃
Method in brief: as §2

| SMILES | survived longer than the irinotecan-administered group [1] | percentage of SN-38 lactone remaining [2] | potency relative to irinotecan in terms of in vitro cytotoxicity [3] [fold] | EC50 [4] [nM] | EC50 [5] [nM] | potency compared with irinotecan ([6]; MTT assay, CT26 and HT29 (Fig. 2)) | EC50 ([6]; Mus musculus, CT26, 72 h) [nM] | proportion of the lactone form at 120 min ([7]; MCF7 lysates) | proportion of the lactone form at 120 min ([7]; PBS) | proportion of the lactone form at 120 min ([7]; all 3 conditions (PBS, MCF7 lysates, plasma)) | initial proportion of the lactone form ([7]; early time points, all 3 conditions (PBS, MCF7 lysates, plasma), 5 μM) | proportion of the lactone form at 120 min ([7]; rat plasma) | stability in MCF7 lysates ([8]; MCF7 lysates, up to 120 min) | compound remaining after 120 min ([8]; PBS) [%] | compound remaining after 120 min ([8]; rat plasma) | survival time [1] [days] |
| --- | --- | --- | --- | --- | --- | --- | --- | --- | --- | --- | --- | --- | --- | --- | --- | --- |
| CCc1c2c(nc3ccc(O)cc13)-c1cc3c(c(=O)n1C2)COC(=O)[C@]3(O)CC [SN-38, 7-ethyl-10-hydroxy-camptothecin] | at least 2 weeks | around 40% | 100 | 1320 | 248 | much more potent than the parent compound irinotecan | 17300 | around 40% | around 40% | 30-40% | 80-90% | ~ 30% | rather unstable | ~80 | about 60% | – |
| CCc1c2c(nc3ccc(OC(=O)N4CCC(N5CCCCC5)CC4)cc13)-c1cc3c(c(=O)n1C2)COC(=O)[C@]3(O)CC [irinotecan] | – | – | – | – | – | – | – | – | – | – | – | – | – | – | – | < 28 |
